Source: PubChem
Shown are actives, neighbours in structure and some others; about 3% of the full set was active somewhere.
TAAR1 agonist: human TAAR1 agonism | activation, % at 3 µM | CHO RD-HGA16 TAAR1, Fluo-8 calcium fluorescence; vehicle wells 0%, saturating PEA agonist 100% | 360,000 tested, 0.99% active | Q96RJ0;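 active = activation above the mean activation of all test compounds in the run plus 3 SD, cut at about 38% in these data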
Target sequence (Q96RJ0 whole entry, looked up): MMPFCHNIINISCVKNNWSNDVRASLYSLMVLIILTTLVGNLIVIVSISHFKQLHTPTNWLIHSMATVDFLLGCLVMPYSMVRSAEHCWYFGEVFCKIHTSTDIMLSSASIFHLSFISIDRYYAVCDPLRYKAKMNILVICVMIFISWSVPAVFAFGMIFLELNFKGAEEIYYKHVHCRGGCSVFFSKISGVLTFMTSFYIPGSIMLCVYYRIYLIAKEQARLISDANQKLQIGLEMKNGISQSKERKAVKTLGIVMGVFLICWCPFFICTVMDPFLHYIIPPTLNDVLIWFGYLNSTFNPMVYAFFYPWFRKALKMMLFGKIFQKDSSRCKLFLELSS
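Test system: RD-HGA16 (CHO) cells co-expressing Gα16 and hTAAR1; dosing: one-point dosing at 3 µM (nominal); timing: 17-24 h seeding, 75 min 37 °C dye, 30 min RT; signal: kinetic Fluo-8 calcium fluorescence; read-out basis: % activation relative to PEA EC100 response; controls: DMSO and PEA EC100; replicates: n 1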
TAAR1 antag: antagonists of human TAAR1 | CHO RD-HGA16 TAAR1, Fluo-8 calcium fluorescence, antagonist | inhibition, % at 3 µM | 360,000 tested, 1.5% active | AID 624466;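 active = inhibition above a per-plate cutoff, the mean inhibition of test compounds on that plate plus 3 SD, cut at about 49% in these data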;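 note: 0% = DMSO plus EC80 beta-PEA response and 100% = DMSO alone without agonist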
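Test system: CHO RD-HGA16 cells bearing hTAAR1 | Reagent: β-PEA, EC80 | Compound dosing: 3 µM, single point | Schedule: Dye loading 75 min at 37 °C, then 30 min room temperature | Signal: Calcium fluorescence with Fluo-8 | Evaluation: Percent inhibition of PEA-evoked calcium signal, max/basal emission ratio | Control set: DMSO-only wells and EC80 β-PEA-stimulated wells | Repeats: Singlicate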
CHRM4 agonist: agonists of human muscarinic M4 receptor (CHRM4). P08173. CHO-K1 hM4/Gqi5, Fluo-8 calcium fluorescence; vehicle 0%, full acetylcholine response 100%. activation, % at 3 µM. 360,000 tested, 0.14% active. AID 624127;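 active = activation above the run mean over all test wells plus 3 SD, cut at about 32% in these data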;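 note: peak over basal fluorescence ratio per well then scaled between controls; 0% = DMSO wells and 100% = acetylcholine at EC100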
M4 PAM: potentiates acetylcholine response at human M4 receptor. P08173. CHO-K1 hM4/Gqi5, Fluo-8 calcium fluorescence, ACh EC20; 0% = ACh EC20, 100% = maximal ACh. activation, % at 3 µM. 360,000 tested, 0.4% active;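 active = activation above its plate's cutoff, the mean activation of sample wells plus 3 SD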
M4 antag: antagonists of human muscarinic M4 receptor (CHRM4) | P08173 | CHO-hM4 cells, ACh EC80, Fluo-8 calcium fluorescence | inhibition, % at 3 µM | 360,000 tested, 0.73% active | AID 624125;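 active = inhibition above its plate's cutoff, the mean inhibition of sample wells plus 3 SD, cut at about 27% in these data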;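 note: 0% = acetylcholine EC80 with DMSO and 100% = DMSO without agonist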
The depositor's hits bear a star.

`Cc1cc(OCCCN2CCC(C(O)(c3ccccc3)c3ccccc3)CC2)ccc1Br` gave TAAR1 agonist 36, TAAR1 antag 48, CHRM4 agonist 17, M4 PAM -10 and M4 antag 29*.
O=C(Nc1cccc2ccccc12)OC[C@@H]1CSCCS(=O)(=O)N1 was read as TAAR1 agonist 5 and TAAR1 antag -14.
Screening CCOc1ccccc1N1CCN(C(=O)c2cc(S(=O)(=O)N3CCCCC3)ccc2C)CC1 returned TAAR1 agonist 28, TAAR1 antag 55*, CHRM4 agonist 21, M4 PAM -4 and M4 antag 5.
CCCCCCCCCC[n+]1cccc2c3ccccc3ccc21 was read as TAAR1 agonist 11, TAAR1 antag 3, CHRM4 agonist 5, M4 PAM -23 and M4 antag 58*.
COC(=O)[C@]12CCCCC=C1N(Cc1ccco1)C(=O)[C@H](CC(=O)NCCC(C)C)C2 was read as TAAR1 agonist 9, TAAR1 antag -16, CHRM4 agonist 1, M4 PAM 10 and M4 antag -10.
For Fc1ccc(-c2cc3nc(-c4ccccc4)cc(N4CCN(CCN5CCOCC5)CC4)n3n2)cc1 the results were TAAR1 agonist 24, TAAR1 antag 43, CHRM4 agonist 33*, M4 PAM -11 and M4 antag 11.
Screening COc1ccc(NC(=O)CS(=O)CC(=O)Nc2ccc(OC)c(OC)c2)cc1 (stereo unspecified) returned TAAR1 agonist 1, TAAR1 antag -1, CHRM4 agonist 1, M4 PAM 30* and M4 antag -4.
Cc1cccc(C(=O)NC(NCc2ccco2)C(Cl)(Cl)Cl)c1 (stereo unspecified) was read as TAAR1 agonist -4, TAAR1 antag 9, CHRM4 agonist 3, M4 PAM 12 and M4 antag -15.
Screening CCN(CC)C(=O)CSc1nnc(-c2ccccn2)n1-c1ccccc1OC returned TAAR1 agonist -2, TAAR1 antag 0, CHRM4 agonist 2, M4 PAM 20 and M4 antag 31*.
Screening COC(=O)c1cc(S(=O)(=O)N2CCCCC2)ccc1N1CCOCC1 returned TAAR1 agonist 0, TAAR1 antag -11, CHRM4 agonist 1, M4 PAM 1 and M4 antag 4.
Screening C[C@]12C[C@H](O)[C@@H]3c4ccc(O)cc4CCC3[C@@H]1CCC2=O (stereo partly specified) returned TAAR1 agonist 1, TAAR1 antag -17, CHRM4 agonist 2, M4 PAM -3 and M4 antag -6.
For CCCN(C)C1CN(Cc2cn(CCCC(=O)OC)nn2)S(=O)(=O)C1 (stereo unspecified) the results were TAAR1 agonist 0, TAAR1 antag 3, CHRM4 agonist 0, M4 PAM 1 and M4 antag -5.
Screening O=C(NNC(=O)c1cccc2ccccc12)c1ccccc1O returned TAAR1 agonist 2, TAAR1 antag -28, CHRM4 agonist 7, M4 PAM 17* and M4 antag -14.
For c1ccc(COn2nnc3ccccc32)c(COn2nnc3ccccc32)c1 the results were TAAR1 agonist 8, TAAR1 antag 55*, CHRM4 agonist 18, M4 PAM -13 and M4 antag 3.
Screening CC(=O)Nc1ccc(C(=O)N2CCc3cc4c(cc3C2C)OCCCO4)cc1 (stereo unspecified) returned TAAR1 agonist -2, TAAR1 antag -16, CHRM4 agonist 1, M4 PAM -14 and M4 antag 39*.
`COC(=O)C1=C(C)N(C)C(=NCc2ccccc2)NC1CCc1ccccc1` (stereo unspecified) gave TAAR1 agonist 6 and TAAR1 antag -1.
For CC(C)[C@@H](C)/C=C/[C@@H](C)[C@H]1CC[C@@H]2[C@]1(C)CCC1[C@]23C=C[C@]2(C[C@@H](O)CC[C@]12C)N(c1ccc(Br)cn1)O3 (stereo partly specified) the results were TAAR1 agonist 0 and TAAR1 antag -20.
C[C@@H]1CN([C@H](C)CO)C(=O)c2cc(-c3ccccc3)cnc2O[C@@H]1CN(C)C(=O)C1CCOCC1 was read as TAAR1 agonist 0, TAAR1 antag 2, CHRM4 agonist 0, M4 PAM -2 and M4 antag -6.
`COc1ccccc1NC(=O)C1=C(C)Nc2nnnn2C1c1cc(Br)ccc1OC` (stereo unspecified) gave TAAR1 agonist 48*, TAAR1 antag 0, CHRM4 agonist 8, M4 PAM 1 and M4 antag -8.
Nc1ncnc2c1ncn2C1OC(C(=O)NC2CC2)C(O)C1O (stereo unspecified) was read as TAAR1 agonist 1, TAAR1 antag 3, CHRM4 agonist 0, M4 PAM -8 and M4 antag 36*.
`O=C(c1ccco1)N1CCN(S(=O)(=O)c2cc(Cl)ccc2Cl)CC1` gave TAAR1 agonist 1, TAAR1 antag -6, CHRM4 agonist 2, M4 PAM -4 and M4 antag -13.
Screening CCOc1ccccc1NC(=O)CCN1CCN(S(=O)(=O)c2ccc(Br)cc2)CC1 returned TAAR1 agonist 22, TAAR1 antag 17, CHRM4 agonist 6, M4 PAM 16* and M4 antag 3.
`OC(c1cccc(Cl)c1)c1nc(-c2csc3ccccc23)cs1` (stereo unspecified) gave TAAR1 agonist 1, TAAR1 antag 6, CHRM4 agonist 0, M4 PAM 5 and M4 antag -6.
For COC(=O)C1=C(C)NC(C)=C(C(=O)OC)C(N2C(=O)CCC2=O)C1 (stereo unspecified) the results were TAAR1 agonist 2 and TAAR1 antag -4.
CC(C)(C)C1CCC(CN2C(Nc3ccccc3)=NC[C@@H]2Cc2ccccc2)CC1 (stereo partly specified) was read as TAAR1 agonist 74*, TAAR1 antag 36, CHRM4 agonist 23, M4 PAM -14 and M4 antag 50*.
`C[C@H](CO)N1C[C@H](C)[C@@H](CN(C)S(=O)(=O)c2ccc3c(c2)OCCCO3)OCc2cn(nn2)CCCC1=O` gave TAAR1 agonist 1, TAAR1 antag -8, CHRM4 agonist -1, M4 PAM -6 and M4 antag 3.
Cc1ccccc1-c1cc2nc(NCCN3CCCC3)n(C)c(=O)c2s1 was read as TAAR1 agonist 3, TAAR1 antag -11, CHRM4 agonist 2, M4 PAM 0 and M4 antag -2.
`CCOC(=O)c1c(NC(=O)c2ccc(S(=O)(=O)N3CCOCC3)cc2)sc2c1CC(C)(C)NC2(C)C` gave TAAR1 agonist 0, TAAR1 antag -14, CHRM4 agonist 1, M4 PAM 8 and M4 antag 3.
COc1ccc(N(CC(=O)N/N=C/c2ccc(C(=O)O)cc2)S(=O)(=O)c2ccc(NC(C)=O)cc2)cc1 was read as TAAR1 agonist -1, TAAR1 antag -9, CHRM4 agonist 0, M4 PAM 22* and M4 antag -8.
For S=C1NC[C@H](Cc2ccccc2)N1CCCCC1CCCCC1 the results were TAAR1 agonist 2, TAAR1 antag -12, CHRM4 agonist 1, M4 PAM 1 and M4 antag 4.
`Cc1cc(F)ccc1C(O)c1ncc(-c2ccccc2Cl)[nH]1` (stereo unspecified) gave TAAR1 agonist 3, TAAR1 antag -4, CHRM4 agonist 3, M4 PAM 1 and M4 antag -4.
Cc1ccc(NC(=O)Nc2nnc([C@@H]3C[C@H](O)[C@@H](CO)O3)s2)cc1 was read as TAAR1 agonist 4, TAAR1 antag -13, CHRM4 agonist 1, M4 PAM 0 and M4 antag -14.
